Laboratory results from ChEMBL document CHEMBL2417404, “Synthesis and structure-activity relationship (SAR) of 2-methyl-4-oxo-3-oxetanylcarbamic acid esters, a class of potent N-acylethanolamine acid amidase (NAAA) inhibitors” (J Med Chem, 2013).
Blank lines part the entries; values can stand above or below the compound they belong to.

Legend:
[1] = Selectivity ratio of IC50 for rat NAAA to IC50 for human NAAA
[2] = biological target: T1, N-acylethanolamine-hydrolyzing acid amidase (Homo sapiens, UniProt Q02083); experiment: Inhibition of C-terminal His-6-tagged recombinant human spleen NAAA enzyme expressed in HEK293 cells; assay type: cell-based
T1 sequence (Q02083 whole entry): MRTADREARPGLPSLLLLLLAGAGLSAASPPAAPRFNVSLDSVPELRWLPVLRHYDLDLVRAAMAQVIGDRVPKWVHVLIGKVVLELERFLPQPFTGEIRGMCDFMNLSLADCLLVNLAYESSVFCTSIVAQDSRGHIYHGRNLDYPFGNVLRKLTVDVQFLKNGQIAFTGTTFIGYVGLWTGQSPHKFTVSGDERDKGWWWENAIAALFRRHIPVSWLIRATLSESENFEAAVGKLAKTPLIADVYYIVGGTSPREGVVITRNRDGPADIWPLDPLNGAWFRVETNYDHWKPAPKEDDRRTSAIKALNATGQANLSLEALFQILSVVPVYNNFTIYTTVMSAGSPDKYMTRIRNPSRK
Summary of the method: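 Stable HEK293 clone (G418 selection) expressing h-NAAA; cell pellets sonicated, then membrane fraction prepared by centrifugation with a freeze/thaw step. 10 μg protein preincubated 30 min at 37 °C with inhibitor in citrate/phosphate buffer pH 4.5 (0.1% Triton X-100, 3 mM DTT). Duplicates then given 50 μM 10-cis-heptadecenoylethanolamide for 30 min at 37 °C. Heptadecenoic acid measured by UPLC-MS; IC50 from fixed-slope nonlinear regression.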

[3] = biological target: T2, Fatty-acid amide hydrolase 1 (Rattus norvegicus) (UniProt P97612); experiment: Inhibition of rat brain FAAH using [3H]anandamide as substrate preincubated at 10 uM for 10 mins followed by substrate addition by liquid scintillation counting
T2 sequence (whole entry): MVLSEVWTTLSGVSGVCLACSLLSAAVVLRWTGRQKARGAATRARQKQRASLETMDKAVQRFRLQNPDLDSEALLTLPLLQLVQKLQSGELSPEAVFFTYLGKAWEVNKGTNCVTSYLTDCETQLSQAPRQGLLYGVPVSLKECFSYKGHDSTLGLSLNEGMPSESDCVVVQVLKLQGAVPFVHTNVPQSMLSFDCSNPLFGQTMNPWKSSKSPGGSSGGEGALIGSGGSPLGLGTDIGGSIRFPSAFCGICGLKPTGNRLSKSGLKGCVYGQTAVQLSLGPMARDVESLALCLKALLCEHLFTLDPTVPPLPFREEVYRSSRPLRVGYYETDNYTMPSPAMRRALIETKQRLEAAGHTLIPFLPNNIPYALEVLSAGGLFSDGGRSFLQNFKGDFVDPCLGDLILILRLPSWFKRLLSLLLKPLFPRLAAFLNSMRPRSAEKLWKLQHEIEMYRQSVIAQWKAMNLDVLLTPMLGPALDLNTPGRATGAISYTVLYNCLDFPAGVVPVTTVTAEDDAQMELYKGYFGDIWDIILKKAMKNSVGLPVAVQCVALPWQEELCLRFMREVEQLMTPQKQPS
Summary of the method: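 Rat brain homogenate (50 μg protein) was preincubated with compound for 10 min. Then 30 min at 37 °C with 1 μM cold AEA plus 0.6 nM [3H]AEA in 50 mM Tris pH 7.4 containing 0.05% fatty-acid-free BSA. Stopped with cold CHCl3/MeOH 1:1, and the aqueous phase was counted.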

[4] = biological target: T3, Acid ceramidase (Rattus norvegicus) (UniProt Q6P7S1); experiment: Inhibition of rat lung acid ceramidase overexpressed in HEK293 cells using N-Lauroyl ceramide as substrate preincubated at 10 uM for 30 mins followed by substrate addition by LC-MS analysis; assay type: cell-based
T3 sequence (whole entry): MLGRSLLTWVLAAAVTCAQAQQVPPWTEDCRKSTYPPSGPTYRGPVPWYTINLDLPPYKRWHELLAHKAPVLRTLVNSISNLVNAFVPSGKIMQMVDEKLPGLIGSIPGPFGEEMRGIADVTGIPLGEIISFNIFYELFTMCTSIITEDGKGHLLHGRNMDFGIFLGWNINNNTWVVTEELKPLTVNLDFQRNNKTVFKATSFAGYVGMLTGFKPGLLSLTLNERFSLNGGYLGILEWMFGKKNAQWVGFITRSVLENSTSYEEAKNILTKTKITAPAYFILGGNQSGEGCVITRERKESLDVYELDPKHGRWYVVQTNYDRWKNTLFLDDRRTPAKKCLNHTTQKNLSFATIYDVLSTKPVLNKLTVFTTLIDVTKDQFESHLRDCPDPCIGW
Summary of the method: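 Enzyme (25 μg) from HEK293 cells overexpressing rat AC was preincubated with compound for 30 min at 37 °C in 100 mM NaH2PO4, 100 mM trisodium citrate, 0.1% Triton X-100, 3 mM DTT, pH 4.5. Then 100 μM N-lauroyl ceramide was added. Lauric acid (m/z 199) was measured by negative-ion LC-MS with heptadecanoic acid (m/z 269) as internal standard.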

[5] = biological target: T4, N-acylethanolamine-hydrolyzing acid amidase (Rattus norvegicus, UniProt Q5KTC7); experiment: Inhibition of Sprague Dawley rat lung native NAAA enzyme using heptadecenoylethanolamide as substrate preincubated for 30 mins followed by substrate addition measured after 30 mins by UPLC-MS analysis
T4 sequence (Q5KTC7 whole entry): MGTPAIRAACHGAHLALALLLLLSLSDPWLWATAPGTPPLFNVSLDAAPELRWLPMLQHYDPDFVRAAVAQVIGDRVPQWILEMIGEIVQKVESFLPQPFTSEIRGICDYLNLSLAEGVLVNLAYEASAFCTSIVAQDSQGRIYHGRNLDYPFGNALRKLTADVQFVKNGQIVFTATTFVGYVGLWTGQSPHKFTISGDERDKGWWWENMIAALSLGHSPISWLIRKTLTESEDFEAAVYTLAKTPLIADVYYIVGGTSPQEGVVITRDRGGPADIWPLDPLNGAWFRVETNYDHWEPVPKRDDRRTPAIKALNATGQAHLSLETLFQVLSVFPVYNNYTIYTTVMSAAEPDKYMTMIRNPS
Summary of the method: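 Native enzyme from lungs of male Sprague-Dawley rats (275-300 g). Lungs were homogenized in 20 mM Tris-HCl pH 7.4 with 0.32 M sucrose, spun at 800g, then the supernatant at 12000g. The pellet was freeze/thawed in PBS, and the final 105000g pellet was used. Protein (10 μg) was preincubated with compound or vehicle for 30 min at 37 °C in NaH2PO4/citrate buffer pH 4.5 with 0.1% Triton X-100 and 3 mM DTT. Then 50 μM substrate, 37 °C, 30 min, duplicates. Heptadecenoic acid quantified against heptadecanoic acid internal standard. IC50 by fixed-slope nonlinear regression.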

SMILES: C[C@@H]1OC(=O)[C@@H]1NC(=O)OCCCOCc1ccccc1
Ratio IC50 [1]: 2 | IC50 [2]: 20 nM | inhibition [3]: < 10% | inhibition [4]: < 10%

SMILES: C[C@@H]1OC(=O)[C@@H]1NC(=O)OCCCCCc1ccccc1
Ratio IC50 [1]: 2 | inhibition [3]: < 10% | inhibition [4]: < 10%

SMILES: C[C@@H]1OC(=O)[C@@H]1NC(=O)OCc1ccc(-c2ccccc2)cc1
inhibition [3]: < 10% | inhibition [4]: 30%

SMILES: CCCCCOC(=O)N[C@H]1C(=O)O[C@H]1C
IC50 ([5]; read-out: IC50): 760 nM

SMILES: CC(CCCCc1ccccc1)OC(=O)N[C@H]1C(=O)O[C@H]1C (mixture of isomers)
IC50 ([5]; read-out: IC50): 29 nM

SMILES: C[C@@H]1OC(=O)[C@@H]1NC(=O)OCc1cccc(-c2ccccc2)c1
IC50 ([5]; read-out: IC50): 23000 nM

SMILES: CCCCCCC[C@@H](C)OC(=O)N[C@H]1C(=O)O[C@H]1C
IC50 ([5]; read-out: IC50): 270 nM

SMILES: C[C@@H]1OC(=O)[C@@H]1NC(=O)OCCCc1ccccc1
IC50 ([5]; read-out: IC50): 90 nM

SMILES: C[C@H]1OC(=O)[C@@H]1NC(=O)OCCCCCc1ccccc1
IC50 ([5]; read-out: IC50): 20 nM

SMILES: CCCCCCCC(C)OC(=O)N[C@H]1C(=O)O[C@H]1C (mixture of isomers)
IC50 ([5]; read-out: IC50): 60 nM

SMILES: CC(C)C(CCCCc1ccccc1)OC(=O)N[C@H]1C(=O)O[C@H]1C (stereo partly drawn)
IC50 ([5]; read-out: IC50): 80 nM

Continued, values first:

IC50 ([5]; read-out: IC50): 12200 nM
SMILES: CC(C)C(CCCCc1ccccc1)OC(=O)N[C@H]1C(=O)O[C@H]1C (single isomer, unassigned; diastereomer 2)

IC50 [5]: Not Active
SMILES: C[C@@H]1OC(=O)[C@@H]1N(C)C(=O)OCCCCCc1ccccc1

Ratio IC50 [1]: 2 | inhibition [3]: 19% | inhibition [4]: 45%
SMILES: CCCCCCC[C@H](C)OC(=O)N[C@H]1C(=O)O[C@H]1C

Ratio IC50 [1]: 2 | inhibition [3]: < 10% | inhibition [4]: < 10% | IC50 ([5]; read-out: IC50): 13 nM
SMILES: C[C@@H]1OC(=O)[C@@H]1NC(=O)OCCCCCC1CCCCC1

IC50 ([5]; read-out: IC50): 5100 nM
SMILES: CC(CCCCc1ccccc1)OC(=O)N[C@H]1C(=O)O[C@H]1C (single isomer, unassigned; diastereomer 2)

IC50 ([5]; read-out: IC50): 18 nM
SMILES: CC(CCCCc1ccccc1)OC(=O)N[C@H]1C(=O)O[C@H]1C (single isomer, unassigned; diastereomer 1)
